This is a sample that favours compounds with a hit; in the whole collection about 1.7% have one here.
RanGTP-Imp inh: inhibitors of RanGTP-importin-beta interaction, primary screen, biochemical, FRET, CFP-Ran, YFP-importin-beta, homogeneous; actives 1.1% (n = 300,000); Ran GTPase (GTP-bound) - importin-beta complex; cell-free CFP-Ran/YFP-importin-beta FRET ratio; inhibition, % (concentration not given with the values);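 active = more than half of the replicate wells show a fall in the fluorescence ratio signal beyond about 16%, limit read from the data, passing the limit was not always enough; inconclusive = exactly half of the replicate wells pass the set limit; inactive = fewer than half of replicates pass the limit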;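 note: 0% = DMSO wells and 100% = Ran loaded with GDP instead of GTP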
Hck Nef HTS: inhibitors of Nef-activated human Hck kinase, primary screen, biochemical, Z-Lyte FRET, 384-well, Hck-YEEI; Recombinant Hck-YEEI plus Nef, Z-Lyte FRET kinase assay; inhibition, % at 20 µM; actives 0.68% (n = 220,000); AID 463187, 2010;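 active = Hck-Nef kinase inhibition above about 50%, limit read from the data; inactive = inhibition below that limit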;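 note: 0% = DMSO with Hck plus Nef and 100% = Hck alone without Nef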
Runt-CBFb FRET: inhibitors of RUNX1 Runt–CBFb binding, primary screen, biochemical, FRET, Cerulean-Runt, Venus-CBFb, uHTS | Cerulean-Runt/Venus-CBFb FRET ratio 530/480, 1 h | AID 1496, 2009 | Runt-related transcription factor 1 (Homo sapiens) + Core-binding factor subunit beta … | actives 0.46% (n = 220,000) | inhibition, % at 20 µM;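 active = inhibition over about 50% at 20 µM in the single-dose screen, limit read from the data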;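 note: 0% = DMSO wells and 100% = excess unlabeled CBFb competitor control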
Target sequence (Q01196 whole entry, looked up): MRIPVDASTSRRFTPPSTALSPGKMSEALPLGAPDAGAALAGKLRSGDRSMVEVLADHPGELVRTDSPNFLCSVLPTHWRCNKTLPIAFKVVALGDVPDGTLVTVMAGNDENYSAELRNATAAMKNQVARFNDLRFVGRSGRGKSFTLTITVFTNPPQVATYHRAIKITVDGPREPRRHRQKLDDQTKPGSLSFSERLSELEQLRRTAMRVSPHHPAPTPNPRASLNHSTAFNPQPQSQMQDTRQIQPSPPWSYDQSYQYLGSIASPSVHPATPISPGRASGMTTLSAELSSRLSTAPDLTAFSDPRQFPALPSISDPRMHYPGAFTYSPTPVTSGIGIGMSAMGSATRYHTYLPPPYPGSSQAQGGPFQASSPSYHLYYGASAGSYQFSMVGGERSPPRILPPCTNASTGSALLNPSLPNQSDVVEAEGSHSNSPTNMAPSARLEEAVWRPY
Target sequence (Q13951 whole entry, looked up): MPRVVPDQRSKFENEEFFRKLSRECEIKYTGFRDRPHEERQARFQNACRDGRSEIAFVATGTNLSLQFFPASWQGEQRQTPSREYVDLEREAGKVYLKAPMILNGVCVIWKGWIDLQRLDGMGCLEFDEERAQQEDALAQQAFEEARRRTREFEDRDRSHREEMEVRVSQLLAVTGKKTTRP
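Assay system: Cerulean-Runt domain fusion protein, energy donor; Signal: fluorescence energy transfer, 422 nm excitation, 530/480 nm emission; Timing: 1 h compound exposure, room temperature; Control set: unlabeled CBFb; Medium: Tris buffer pH 7.5 with salts and BSA; Compound: single test concentration of 20 µM, 1% DMSO final; Probe or stimulus: Venus-CBFb 100 nM.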
Runt-SMMHC FRET: inhibitors of RUNX1 Runt–CBFb-SMMHC binding, primary screen, biochemical, FRET, Cerulean-Runt, Venus-CBFb-SMMHC, uHTS; Runt-related transcription factor 1 (Homo sapiens) + Core-binding factor subunit beta …; Cerulean-Runt/Venus-CBFb-SMMHC FRET ratio 530/480, 1 h; inhibition, % at 20 µM; actives 0.74% (n = 220,000); AID 1434, 2008;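 active = mean inhibition across duplicate retests at 20 µM reaching about 50%, limit read from the data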;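 note: 0% = DMSO wells and 100% = wells with excess untagged CBFb-SMMHC; inhibitors lower the FRET ratio by blocking Runt binding to CBFb-SMMHC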
* = called active by the depositor; u = inconclusive; x = no result shown.

SMILES	RanGTP-Imp inh	Hck Nef HTS	Runt-CBFb FRET	Runt-SMMHC FRET
CCN1CCN(Cc2ccc(NC(=O)c3cc(NC(=O)c4ccno4)cc(OC)c3)cc2C(F)(F)F)CC1	4.3	24.6	0.0	-0.6
CCN(CC)Cc1nc2c(c(=O)[nH]1)C1(CCCCC1)Cc1ccccc1-2	29.8*	0.9	-1.7	33.3
Cc1cccc(OCC(=O)Nc2ccc(N3CCN(C(=O)c4ccccc4)CC3)cc2)c1	0.3	-2.9	-2.5	4.6
COC(=O)c1c(NC(=O)C2COc3ccccc3O2)sc2c1CCN(Cc1ccccc1)C2 (centres undefined)	69.3*	0.6	28.9	49.7
C[n+]1ccccc1/C=C1\Sc2ccccc2N1CCO	-1.5	x	x	x
CCCCCCNC(=O)N[C@@H](C(=O)NCCC[C@H]1CN2C(=NC[C@@H]2Cc2ccccc2)N1CCc1cccc(OC)c1)C(C)C	1.8	10.3	36.7	62.7*
CCN(CC)CCCN1C(=O)C(O)=C(C(=O)c2cc3ccccc3o2)C1c1ccccn1 (centres undefined)	x	0.5	-1.1	0.3
CCCn1c(=N)c(S(=O)(=O)c2ccccc2)cc2c(=O)n3ccccc3nc21	198.3*	-7.0	21.6	84.0*
CCN(CC)CCCNC(=O)C1CCC(=O)N(c2ccc(OC)cc2)C1c1ccc(F)cc1 (centres undefined)	53.7*	0.4	-1.9	-9.7
O=C(NC1CCS(=O)(=O)C1)c1cccnc1 (centres undefined)	-1.4	24.3	0.2	2.3
COc1ccc(C2C3=C(CC(C)(C)CC3=O)Nc3c2c(=O)[nH]c(=O)n3Cc2ccccc2)cc1 (centres undefined)	83.7*	1.0	101.7*	40.3
COC(=O)C1C(O)CCC2CN3CCc4c([nH]c5ccccc45)C3CC21 (centres undefined)	64.5*	11.6	8.2	70.8*
O=C(NCCc1ccccc1Cl)c1ccc2nc3ccccc3c(=O)n2c1	7.3	x	x	x
CCOC(=O)Nc1ccc2c(c1)nc(CN1CCCCC1)n2C	8.8	31.4	0.3	-1.6
O=C(COC(=O)c1ccc(CO)cc1)NCc1cccs1	-2.4	3.3	0.4	-0.9
Cc1cccc(C)c1NC(=O)/C(C#N)=C/c1ccc(-c2ccc(C(=O)O)cc2)o1	37.1*	x	x	x
COc1cc([C@@H]2[C@H]3CNCC=C3C(C#N)=C(N)C2(C#N)C#N)ccc1OC(C)C	62.7*	16.9	6.9	52.0
Cc1onc(-c2c(F)cccc2Cl)c1C(=O)Nc1sc2c(c1C(N)=O)CCC2	60.6*	-0.6	3.1	0.7
O=C1C=CC(=O)N1c1ccc(Sc2ccc([N+](=O)[O-])cc2)cc1	-5.1	50.1*	25.8	41.3
Cc1ccc2nc3c(cc(S(=O)(=O)c4ccccc4)c(=N)n3Cc3ccco3)c(=O)n2c1	u	36.6	18.6	92.3*
Cc1cc(C)n2nc(C(=O)OCC(=O)c3ccc(F)cc3)nc2n1	4.7	x	x	x
COc1ccc(-n2c3nc4ccccc4nc3c3c(=N)oc(C)nc32)cc1	6.8	27.9	65.5*	128.7*
CC(=O)Oc1cc2c3c(c1)/C(=C1/SC(=S)NC1=O)C(=O)N3C(C)(C)C=C2C	5.5	11.4	19.1	-9.4
O=c1c2ccccc2oc2cc(NCCCN3CCOCC3)ccc12	45.6*	x	x	x
CCN(CC)C(=O)Cn1c(=O)n(-c2ccc(CC(=O)NCc3ccccc3)cc2)c(=O)c2sccc21	0.0	14.3	-4.4	1.2
SMILES	RanGTP-Imp inh	Hck Nef HTS	Runt-CBFb FRET	Runt-SMMHC FRET
COCCCNC(=S)Nc1cccc(S(=O)(=O)NC2=NCCC2)c1	2.2	2.8	-1.0	0.1
CCc1nc2oc3ccc(C)cc3c(=O)c2cc1C(=O)OC	0.6	x	x	x
COC(=O)C1=CNC=C(C(=O)OC)C1c1cccc(OC)c1	6.4	38.6	41.8	100.4*
c1ccc(C(c2ccccc2)c2ccn[nH]2)cc1	2.3	x	x	x
O=c1[nH]c(NCCO)c(N=Cc2ccccc2)c(=O)[nH]1	163.9*	x	x	x
CC(C)CN1C=C2C(=O)C(C)(OC(=O)C3CCCC3)C(=O)C=C2C=C1c1ccsc1 (centres undefined)	-4.1	28.3	-1.2	6.6
CCOC(=O)N1CCC(NC(=O)CS(=O)Cc2nc(-c3ccccc3C)oc2C)CC1 (centres undefined)	164.0*	x	x	x
O=c1oc2ccc(NS(=O)(=O)c3cccc4cccnc34)cc2s1	-1.5	x	x	x
Cc1ccc(S(=O)(=O)N(C)C)cc1NC(=O)CN1C(=O)NC2(CCCCCCC2)C1=O	3.7	x	x	x
CC(C)(C)C(=O)Nc1nc2c(s1)CN(Cc1ccccc1)CC2	99.4*	13.6	77.2*	91.7*
N#Cc1cnn2c3c(cnc12)C(=O)N1CCc2ccccc2C1C3 (centres undefined)	u	21.1	92.1*	86.3*
CC(=O)c1sc2nc(C)cc(C)c2c1N	9.5	20.2	28.3	77.9*
CCOn1c(=O)c(-c2cccs2)[n+]([O-])c2ccccc21	20.6*	-16.1	8.2	9.9
[O-][n+]1c2ccccc2cc2ccccc21	79.0*	x	x	x
COCc1nnc(NC(=O)C2CC(=O)N(C3CCCC3)C2)s1 (centres undefined)	-4.0	x	x	x
CCOC(=O)CNc1c(-c2ccc(F)cc2)nc2cnccn12	8.1	-13.6	24.7	56.2
O=C(O)CCC(=O)NNc1nc2ccccc2nc1-c1ccccc1	-0.3	12.9	0.2	-1.7
Cc1cccn2c(=O)c3cc(C(=O)NCc4ccc(F)cc4)c(=N)n(CC4CCCO4)c3nc12 (centres undefined)	185.1*	x	x	x
COc1ccc(CC(=O)Nc2sc3c(c2C(N)=O)CCCC3)cc1	3.5	x	x	x
CC(C)(O)C#Cc1ccc(CN2CCN(C3CCCCC3)C(CCO)C2)s1 (centres undefined)	-0.4	16.9	-0.3	-1.1
Cc1ccc2nc(NCCO)nc(-c3ccccc3)c2c1	29.5*	10.3	32.1	41.8
Cc1ccc(S(=O)(=O)c2cc3ccccc3oc2=O)cc1	u	-0.7	-6.5	-26.3
CCOC(=O)C1C(=O)C=C(c2ccc(NS(C)(=O)=O)cc2)CC1c1ccco1 (centres undefined)	6.3	-3.3	78.8*	-19.8
C/C=C(\C)C(=O)NCCN1C2=NC[C@@H](Cc3ccccc3)N2C[C@@H]1Cc1ccc(OC)cc1	1.0	x	x	x
CCOC(=O)C1C(C)=CC(=O)CC1c1ccco1 (centres undefined)	0.2	0.1	0.9	-1.9
COc1ccc(-c2c(C)oc3c(CN4CCOCC4)c(O)ccc3c2=O)cc1	4.7	-1.4	1.8	1.4
Cc1ccccc1-n1c(O)c(/C=C/C=Nc2ccccc2)c(=O)[nH]c1=O	20.2*	2.8	28.7	76.2*
COCOc1ccc(/C=C2/Oc3cc(OCOC)cc(OCOC)c3C2=O)c(OCOC)c1	104.1*	x	x	x
CC(C)N1CC=C2C(C#N)=C(N)C(C#N)(C#N)C(c3ccccc3)C2C1 (centres undefined)	70.6*	15.8	74.5*	62.6*
COc1ccc(-c2cc3nc4ccccc4n3c(N)c2C#N)cc1	3.6	68.2*	-3.3	-13.1
